Test results from ChEMBL document CHEMBL4699492, “Discovery of Novel Pyrazolo[3,4-b] Pyridine Derivatives with Dual Activities of Vascular Remodeling Inhibition and Vasodilation for the Treatment of Pulmonary Arterial Hypertension” (J Med Chem, 2020).
Active and inactive are the calls of the source. The rule behind the calls is not given here.

Columns and labels:
[1] = biological target: AMP-activated protein kinase, AMPK (Homo sapiens) (UniProt P54646+O43741+P54619+Q9UGJ0+Q9Y478+Q13131+Q9UGI9); assay: Inhibition of AMPK in TGFbeta-induced HLF1 cells assessed as reduction in cell migration measured after 24 hrs by wound healing assay; assay type: cell-based; details: dose microM 5-10, time 24.0 hrs
Procedure, shortened: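 Wound-healing assay. 5 × 10^4 cells were seeded per well and grown 24 h to near confluence. The monolayer was scratched with a pipette tip and washed with PBS. Cells were then kept in 1% FBS medium with TGF-β (10 ng/mL) or under hypoxia (1% O2, 5% CO2, 94% N2), alone or with compound. Migration ran 24 h at 37 °C, imaged at 0 and 24 h. Mean ± SD from three independent experiments.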

Aorta = assay: Vasodilating activity in Sprague-Dawley rat aortic rings assessed as reduction in phenylephrine-induced contractions at 1 uM relative to control; assay type: functional
Procedure, shortened: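 Thoracic aorta from male SD rats (250-280 g) anesthetized with chloral hydrate, cut into 4 mm rings. Rings held in Krebs-Henseleit at 37 °C gassed with 95% O2/5% CO2, under 2 g resting tension, equilibrated 60 min, and precontracted with 10^-7 M phenylephrine. Cumulative concentrations of 3×10^-9 to 10^-6 M (final) applied. Percent relaxation of the initial contraction taken at 1 µM, and EC50 derived.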

Rattus norvegicus [2] = assay: Inhibition of vascular remodeling activity in Sprague-Dawley rat model of hypoxia-induced pulmonary artery hypertension assessed as reduction in Smad2 phosphorylation in lungs at 10 mg/kg, po administered daily for 2 weeks by Western blot analysis; assay type: functional, organism-based
Procedure, shortened: (§1)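 Hypoxic PAH model in male SD rats (160-200 g) kept at 10% O2 for 4 weeks. Oral dosing at 10 mg/kg daily for 14 days, suspended in 0.5% CMC-Na; control and hypoxia groups received vehicle only. Lungs homogenized in RIPA with protease and phosphatase inhibitors. 30 µg protein run on 10% SDS-PAGE, then PVDF blotting, with β-actin as loading reference. Three independent runs.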

Rattus norvegicus [3] = assay: In vivo stimulation of sGC in Sprague-Dawley rat model of hypoxia-induced pulmonary artery hypertension assessed as […] in PKG1 expression in lungs at 10 mg/kg, po administered daily for 2 weeks by Western blot analysis; assay type: functional, organism-based; procedure, shortened: as §1

With `Cc1ccccc1COc1nc2c(cc1-c1nc(N)cc(N)n1)c(C)nn2-c1ccccc1` the inhibition [1] was “Dose-dependent effect”, the Emax at 1 µM (Aorta) was 63.2% and the inhibition (Rattus norvegicus [2]) was “Active”. For the same compound, the Activity (Rattus norvegicus [3]) was “Active”.
